Results from different studies.
Compare with care: the assays were run in different laboratories.

| Compound | tested on | test | system | setting | measurement | value |
| --- | --- | --- | --- | --- | --- | --- |
| CCOc1ccc(-c2c(Cc3ccc(OC)cc3)[nH]/c(=N/C(=O)C34CC5CC(CC(C5)C3)C4)n2C)cc1OC | Hepatitis B virus | viral replication, inhibitor | HePAD38 | – | IC50 | 10900 nM |
| Nc1ccc(/C=C/C(=O)N2CCc3c(oc4c(-c5ccc(F)cc5)cc(-c5ccc(C(=O)N6C[C@@H]7[C@H](C6)C7(F)F)nn5)cc34)C2)cn1 | PANC-1 | cell growth or viability, CCK-8 | – | 72 h | IC50 | > 20000 nM |
| O=C(NC(=S)Nc1ccccc1O)c1cccs1 | Leishmania tropica | parasite growth, resazurin | – | promastigote | IC50 | 290 nM |
| C=CC(=O)NC1CCN(c2ncc3ncnc(Nc4ccc(Oc5ccc6c(c5)ncn6C)c(C)c4)c3n2)CC1 | NUGC-4 | cell growth or viability | – | – | EC50 | 14.4 nM |
| N#Cc1c(-c2ccc(OCc3ccccc3)cc2)c(C(N)=O)c(N)n(N)c1=O | Saccharomyces cerevisiae | microbial growth, well diffusion | ATCC9763 | 500 µg/mL | inhibition zone | 16 mm |
| O=C(NC(=S)Nc1ccccn1)c1ccco1 | Leishmania tropica | parasite growth, resazurin | – | promastigote | IC50 | 940 nM |
| Cc1c(C(N)=S)c(N)n(N)c(=O)c1C#N | Saccharomyces cerevisiae | microbial growth, well diffusion | ATCC9763 | 500 µg/mL | inhibition zone | 18 mm |
| O=C(NO)c1ccc(CNc2nc3cccc(-c4ccc5c(c4)OCO5)n3n2)cc1 | SF-268 | cell growth or viability, SRB | – | – | GI50 | 470 nM |
| CN(C)c1ccc(-c2c(C(N)=O)c(N)n(N)c(=O)c2C#N)cc1 | Saccharomyces cerevisiae | microbial growth, well diffusion | ATCC9763 | 500 µg/mL | inhibition zone | 13 mm |
| O=C(NC(=S)Nc1cccc(O)c1)c1cccs1 | Leishmania tropica | parasite growth, resazurin | – | promastigote | IC50 | 480 nM |
| CC(=O)Oc1ccc(-c2c(C(N)=O)c(N)n(N)c(=O)c2C#N)cc1 | Saccharomyces cerevisiae | microbial growth, well diffusion | ATCC9763 | 500 µg/mL | inhibition zone | 9 mm |
| Nc1ccc(/C=C/C(=O)N2CCc3c(oc4c(-c5ccc(F)cc5)cc(-c5ccc(C(=O)N6CCC(F)(F)CC6)nn5)cc34)C2)cn1 | PANC-1 | cell growth or viability, CCK-8 | – | 72 h | IC50 | > 20000 nM |
